Source: ChEMBL document CHEMBL5724801, “EUbOPEN Chemogenomics Library - Multiplex” (2024)
Where “and” joins values, the source holds several entries; their conditions need not be identical. Equal values may be shown once.

System: Fibroblast
Experiment: Multiplex assay against human fibroblast
Type: toxicity, cell-based
In short: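 Per cents of healthy-nucleus cells form the tubulin, mitochondrial-mass and membrane-permeability phenotype values. Live cells were stained at seeding with Hoechst33342, BioTracker Green Microtubule Cytoskeleton Dye, MitoTracker Red and Annexin V Alexa Fluor 680. After compound addition they were imaged on a CQ1 microscope at 37°C and 5% CO2, and CellPathfinder machine-learning gating split them into Hoechst high-intensity objects or normal cells, normal cells into healthy, pyknosed or fragmented nuclei, and pyknosed cells into mitotic or apoptotic.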

[1] = 12 h, 1 µM, compound concentration 1 uM
[2] = 12 h, 10 µM, compound concentration 10 uM
[3] = 24 h, 1 µM, compound concentration 1 uM
[4] = 24 h, 10 µM, compound concentration 10 uM
[5] = 48 h, 1 µM, compound concentration 1 uM
[6] = 48 h, 10 µM, compound concentration 10 uM

Cl.NCCc1ccc(O)c(O)c1 [DOPAMINE HYDROCHLORIDE]
Population Apoptotic (%) [1]: 42% and 44% | Population Fragmented Nuclei (%) [1]: 13% and 34% | Population Healthy Nuclei (%) [1]: 63% and 40% | Population Hoechst High Intensity Objects (%) [1]: 1% | Population Membrane Permeable-Phenotype (%) [1]: 0% and 4% | Population Mitochondria Different-Phenotype (%) [1]: 1% and 6% | Population Mitotic Cells (%) [1]: 57% and 55% | Population Normal (%) [1]: 98% | Population Pyknosed Nuclei (%) [1]: 23% and 24% | Population Tubulin-Different-Phenotype (%) [1]: 34% and 45% | Total Cell Count [1]: 115 and 152 | Population Apoptotic (%) [2]: 56% and 41% | Population Fragmented Nuclei (%) [2]: 14% and 35% | Population Healthy Nuclei (%) [2]: 62% and 40% | Population Hoechst High Intensity Objects (%) [2]: 3% and 4% | Population Membrane Permeable-Phenotype (%) [2]: 0% and 6% | Population Mitochondria Different-Phenotype (%) [2]: 3% and 6% | Population Mitotic Cells (%) [2]: 43% and 58% | Population Normal (%) [2]: 96% and 95% | Population Pyknosed Nuclei (%) [2]: 23% | Total Cell Count [2]: 135 and 127 | Population Apoptotic (%) [3]: 55% and 51% | Population Fragmented Nuclei (%) [3]: 14% and 34% | Population Healthy Nuclei (%) [3]: 69% and 47% | Population Hoechst High Intensity Objects (%) [3]: 0% and 2% | Population Membrane Permeable-Phenotype (%) [3]: 1% and 7% | Population Mitochondria Different-Phenotype (%) [3]: 1% and 0% | Population Mitotic Cells (%) [3]: 44% and 48% | Population Normal (%) [3]: 99% and 97% | Population Pyknosed Nuclei (%) [3]: 16% and 18% | Population Tubulin-Different-Phenotype (%) [3]: 31% and 37% | Total Cell Count [3]: 112 and 150 | Population Apoptotic (%) [4]: 55% and 47% | Population Fragmented Nuclei (%) [4]: 16% and 37% | Population Healthy Nuclei (%) [4]: 69% and 46% | Population Hoechst High Intensity Objects (%) [4]: 2% and 3% | Population Membrane Permeable-Phenotype (%) [4]: 1% and 3% | Population Mitochondria Different-Phenotype (%) [4]: 5% and 7% | Population Mitotic Cells (%) [4]: 44% and 52% | Population Normal (%) [4]: 97% and 96% | Population Pyknosed Nuclei (%) [4]: 13% and 15% | Population Tubulin-Different-Phenotype (%) [4]: 22% and 56% | Total Cell Count [4]: 136 and 126 | Population Apoptotic (%) [5]: 36% and 38% | Population Fragmented Nuclei (%) [5]: 22% and 33% | Population Healthy Nuclei (%) [5]: 66% and 52% | Population Hoechst High Intensity Objects (%) [5]: 6% | Population Membrane Permeable-Phenotype (%) [5]: 1% and 5% | Population Mitochondria Different-Phenotype (%) [5]: 2% and 3% | Population Mitotic Cells (%) [5]: 63% and 61% | Population Normal (%) [5]: 93% | Population Pyknosed Nuclei (%) [5]: 10% and 14% | Population Tubulin-Different-Phenotype (%) [5]: 28% and 43% | Total Cell Count [5]: 110 and 159 | Population Apoptotic (%) [6]: 87% and 90% | Population Fragmented Nuclei (%) [6]: 21% and 31% | Population Healthy Nuclei (%) [6]: 66% and 60% | Population Hoechst High Intensity Objects (%) [6]: 4% and 0% | Population Membrane Permeable-Phenotype (%) [6]: 0% and 7% | Population Mitochondria Different-Phenotype (%) [6]: 4% | Population Mitotic Cells (%) [6]: 12% and 10% | Population Normal (%) [6]: 95% and 99% | Population Pyknosed Nuclei (%) [6]: 11% and 8% | Population Tubulin-Different-Phenotype (%) [6]: 25% and 56% | Total Cell Count [6]: 141 and 116

CNC[C@H](O)c1ccc(O)c(O)c1 [EPINEPHRINE]
Population Apoptotic (%) [1]: 36% and 40% | Population Fragmented Nuclei (%) [1]: 17% and 38% | Population Healthy Nuclei (%) [1]: 66% and 44% | Population Hoechst High Intensity Objects (%) [1]: 1% | Population Mitochondria Different-Phenotype (%) [1]: 3% and 7% | Population Mitotic Cells (%) [1]: 63% and 60% | Population Normal (%) [1]: 98% | Population Pyknosed Nuclei (%) [1]: 16% and 17% | Population Tubulin-Different-Phenotype (%) [1]: 15% and 42% | Population Apoptotic (%) [2]: 40% and 32% | Population Fragmented Nuclei (%) [2]: 18% and 39% | Population Healthy Nuclei (%) [2]: 61% and 37% | Population Hoechst High Intensity Objects (%) [2]: 3% and 7% | Population Mitochondria Different-Phenotype (%) [2]: 6% and 8% | Population Mitotic Cells (%) [2]: 60% and 67% | Population Normal (%) [2]: 96% and 92% | Population Pyknosed Nuclei (%) [2]: 20% and 23% | Population Tubulin-Different-Phenotype (%) [2]: 23% and 55% | Population Apoptotic (%) [3]: 54% and 23% | Population Healthy Nuclei (%) [3]: 70% and 47% | Population Hoechst High Intensity Objects (%) [3]: 0% and 3% | Population Membrane Permeable-Phenotype (%) [3]: 0% and 12% | Population Mitochondria Different-Phenotype (%) [3]: 3% and 6% | Population Mitotic Cells (%) [3]: 45% and 76% | Population Normal (%) [3]: 99% and 96% | Population Pyknosed Nuclei (%) [3]: 16% and 14% | Population Tubulin-Different-Phenotype (%) [3]: 11% and 32% | Population Apoptotic (%) [4]: 65% and 38% | Population Fragmented Nuclei (%) [4]: 16% and 39% | Population Healthy Nuclei (%) [4]: 60% and 44% | Population Hoechst High Intensity Objects (%) [4]: 3% | Population Membrane Permeable-Phenotype (%) [4]: 0% and 12% | Population Mitochondria Different-Phenotype (%) [4]: 5% and 4% | Population Mitotic Cells (%) [4]: 34% and 61% | Population Normal (%) [4]: 96% | Population Pyknosed Nuclei (%) [4]: 23% and 15% | Population Tubulin-Different-Phenotype (%) [4]: 21% and 51% | Population Apoptotic (%) [5]: 50% and 38% | Population Fragmented Nuclei (%) [5]: 17% and 41% | Population Healthy Nuclei (%) [5]: 67% and 48% | Population Hoechst High Intensity Objects (%) [5]: 1% | Population Membrane Permeable-Phenotype (%) [5]: 0% and 6% | Population Mitochondria Different-Phenotype (%) [5]: 6% and 5% | Population Mitotic Cells (%) [5]: 50% and 61% | Population Normal (%) [5]: 98% | Population Pyknosed Nuclei (%) [5]: 15% and 10% | Population Tubulin-Different-Phenotype (%) [5]: 23% and 45% | Population Apoptotic (%) [6]: 77% and 37% | Population Fragmented Nuclei (%) [6]: 20% and 50% | Population Healthy Nuclei (%) [6]: 65% and 44% | Population Hoechst High Intensity Objects (%) [6]: 2% and 3% | Population Membrane Permeable-Phenotype (%) [6]: 2% and 6% | Population Mitochondria Different-Phenotype (%) [6]: 4% and 3% | Population Mitotic Cells (%) [6]: 22% and 62% | Population Normal (%) [6]: 97% and 96% | Population Pyknosed Nuclei (%) [6]: 13% and 5% | Population Tubulin-Different-Phenotype (%) [6]: 32% and 46%

CN[C@@H](C)C(=O)N[C@H](C(=O)N1CCC[C@H]1C(=O)Nc1snnc1-c1ccccc1)C1CCCCC1 [GDC-0152]
Population Apoptotic (%) [1]: 70% and 33% | Population Fragmented Nuclei (%) [1]: 14% and 16% | Population Healthy Nuclei (%) [1]: 68% and 56% | Population Hoechst High Intensity Objects (%) [1]: 4% and 6% | Population Membrane Permeable-Phenotype (%) [1]: 1% and 6% | Population Mitochondria Different-Phenotype (%) [1]: 6% and 9% | Population Mitotic Cells (%) [1]: 30% and 66% | Population Normal (%) [1]: 95% and 93% | Population Pyknosed Nuclei (%) [1]: 16% and 26% | Population Tubulin-Different-Phenotype (%) [1]: 38% and 62% | Total Cell Count [1]: 127 and 121 | Population Apoptotic (%) [2]: 38% and 24% | Population Fragmented Nuclei (%) [2]: 17% and 26% | Population Healthy Nuclei (%) [2]: 59% and 34% | Population Hoechst High Intensity Objects (%) [2]: 6% and 10% | Population Membrane Permeable-Phenotype (%) [2]: 0% | Population Mitochondria Different-Phenotype (%) [2]: 13% and 10% | Population Mitotic Cells (%) [2]: 61% and 75% | Population Normal (%) [2]: 93% and 90% | Population Pyknosed Nuclei (%) [2]: 22% and 39% | Population Tubulin-Different-Phenotype (%) [2]: 80% and 65% | Total Cell Count [2]: 144 and 150 | Population Apoptotic (%) [3]: 60% and 37% | Population Fragmented Nuclei (%) [3]: 20% and 22% | Population Healthy Nuclei (%) [3]: 63% and 55% | Population Hoechst High Intensity Objects (%) [3]: 2% and 9% | Population Membrane Permeable-Phenotype (%) [3]: 1% and 2% | Population Mitochondria Different-Phenotype (%) [3]: 1% and 11% | Population Mitotic Cells (%) [3]: 40% and 62% | Population Normal (%) [3]: 97% and 90% | Population Pyknosed Nuclei (%) [3]: 16% and 22% | Population Tubulin-Different-Phenotype (%) [3]: 30% and 61% | Total Cell Count [3]: 123 and 133 | Population Apoptotic (%) [4]: 67% and 41% | Population Fragmented Nuclei (%) [4]: 14% and 33% | Population Healthy Nuclei (%) [4]: 58% and 34% | Population Hoechst High Intensity Objects (%) [4]: 5% and 8% | Population Membrane Permeable-Phenotype (%) [4]: 0% and 16% | Population Mitochondria Different-Phenotype (%) [4]: 21% and 22% | Population Mitotic Cells (%) [4]: 32% and 58% | Population Normal (%) [4]: 94% and 91% | Population Pyknosed Nuclei (%) [4]: 26% and 31% | Population Tubulin-Different-Phenotype (%) [4]: 83% and 68% | Total Cell Count [4]: 135 and 157 | Population Apoptotic (%) [5]: 47% and 57% | Population Fragmented Nuclei (%) [5]: 23% and 38% | Population Healthy Nuclei (%) [5]: 60% and 44% | Population Hoechst High Intensity Objects (%) [5]: 1% and 5% | Population Membrane Permeable-Phenotype (%) [5]: 0% and 2% | Population Mitotic Cells (%) [5]: 52% and 42% | Population Normal (%) [5]: 98% and 94% | Population Pyknosed Nuclei (%) [5]: 16% and 17% | Population Tubulin-Different-Phenotype (%) [5]: 48% and 67% | Total Cell Count [5]: 132 and 159 | Population Apoptotic (%) [6]: 76% and 44% | Population Fragmented Nuclei (%) [6]: 23% and 39% | Population Healthy Nuclei (%) [6]: 45% and 42% | Population Hoechst High Intensity Objects (%) [6]: 6% | Population Membrane Permeable-Phenotype (%) [6]: 0% and 19% | Population Mitochondria Different-Phenotype (%) [6]: 22% and 17% | Population Mitotic Cells (%) [6]: 23% and 55% | Population Normal (%) [6]: 93% | Population Pyknosed Nuclei (%) [6]: 31% and 18% | Population Tubulin-Different-Phenotype (%) [6]: 81% and 88% | Total Cell Count [6]: 145 and 159
